This is a sample that favours compounds with a hit; in the whole collection about 1.6% have one here.
Neddylation inh – blocks human cullin neddylation; P61081+Q13564; inhibition, % at 25 µM; AID 651699; TR-FRET cullin neddylation, biochemical; 0.58% of 360,000 active; in the data active means inhibition above about 36%
Target sequence (P61081 whole entry, looked up): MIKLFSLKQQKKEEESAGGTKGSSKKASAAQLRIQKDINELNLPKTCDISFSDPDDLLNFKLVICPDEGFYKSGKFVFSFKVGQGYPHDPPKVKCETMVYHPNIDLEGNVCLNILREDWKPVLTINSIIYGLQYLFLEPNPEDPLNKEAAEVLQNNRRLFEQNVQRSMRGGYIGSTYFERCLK
Target sequence (Q13564 whole entry, looked up): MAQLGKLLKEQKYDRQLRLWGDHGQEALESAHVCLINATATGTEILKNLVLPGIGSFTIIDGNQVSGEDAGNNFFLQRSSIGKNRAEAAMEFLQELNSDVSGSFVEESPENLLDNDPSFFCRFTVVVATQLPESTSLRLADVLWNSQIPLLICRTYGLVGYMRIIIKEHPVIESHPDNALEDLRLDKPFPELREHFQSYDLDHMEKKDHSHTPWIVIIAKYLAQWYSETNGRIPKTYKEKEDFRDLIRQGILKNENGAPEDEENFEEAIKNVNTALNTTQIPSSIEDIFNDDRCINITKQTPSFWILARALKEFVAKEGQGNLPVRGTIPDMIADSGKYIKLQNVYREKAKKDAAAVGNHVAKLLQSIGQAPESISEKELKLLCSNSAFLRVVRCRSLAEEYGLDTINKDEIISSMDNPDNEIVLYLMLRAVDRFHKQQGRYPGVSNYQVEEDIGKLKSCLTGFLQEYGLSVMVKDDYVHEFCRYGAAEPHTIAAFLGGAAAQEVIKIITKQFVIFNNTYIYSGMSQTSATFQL
ARFGAP1 inhibitor – rat ARFGAP1 inhibition; 0.26% of 360,000 active; inhibition, % at 16.5 µM; Arfgap1-stimulated ARF1 GTP hydrolysis, GDP FP detection; AID 651572;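 active means inhibition above a per-plate limit, mean inhibition of low control wells plus 3 SD, cut at about 25% in these data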;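 further: 0% = DMSO wells with enzyme and 100% = wells lacking Arfgap1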
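Material: rat Arfgap1 catalytic domain, aa 1-136; also added: human ARF1(Δ1-17)-GTP substrate; compound dosing: one concentration, 16.5 µM, DMSO 1.26%; incubation: GTP hydrolysis reaction 2 h at 25 °C; measured by: Tracer-displacement fluorescence polarization with EDTA stop, 620/688 nm; evaluation: % inhibition from polarization; repeats: one replicate per compound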
ASAP1 inh – inhibitors of human ASAP1 ArfGAP activity | AID 624377 | ASAP1-stimulated ARF1 GTP hydrolysis, GDP FP detection | 0.19% of 360,000 active | inhibition, % at 16.5 µM | Q9ULH1; in the data active means inhibition above about 25%;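 further: 0% = vehicle with enzyme and substrate and 100% = no enzyme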
H9c2 protect – modulators protecting cardiomyocytes from myocardial damage | 0.63% of 360,000 active | AID 588492 | H9c2 cardiomyocytes, H2O2 injury protection, ATPLite, 2 h | protection from H2O2 cell death, % at 20 µM;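 active means compounds giving at least 50% protection of heart cells from peroxide-induced death in the single-dose screen, raw or plate-pattern-corrected value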;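 further: 0% = DMSO wells with peroxide and 100% = DMSO wells without peroxide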
Neddyl inh conf – cullin neddylation inhibition, confirmation; shares compounds with Neddylation inh; TR-FRET cullin neddylation biochemical assay; calls only at 25 µM; 13% of 1,800 active; in the data active means inhibition above about 40%;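 further: neddylation substrate is the cullin 1 ring ligase complex with SKP2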
Starred values were filed as active, the others as inactive; i = inactive; x = not tested or not shown; + = active, no number.

SMILES	Neddylation inh	ARFGAP1 inhibitor	ASAP1 inh	H9c2 protect	Neddyl inh conf
CNc1cncc(-c2ccccc2NC(C)=O)n1	41.6*	-3.9	1.9	7.0	i
CCOc1ccc(-c2cc(C(=O)NCc3ccccc3)[nH]n2)c(C)c1	1.2	1.7	-1.4	-9.6	x
O=C(NCc1ccccc1)[C@H]1CCCN1C(=O)[C@H]1CCCN1C(=O)c1ccc(OC(F)(F)F)cc1	x	-7.0	-12.0	x	x
CN(C(=O)COC(=O)/C=C/c1cn(-c2ccccc2)nc1-c1ccc2c(c1)OCCO2)C1CCS(=O)(=O)C1 (stereo not drawn)	x	11.0	7.5	34.8	x
CN1CCCCC(NC(=O)CCl)C1=O (stereo not drawn)	x	6.8	10.9	x	x
CN1OC[C@@H]2CN3C(=NCCc4ccccc4)Sc4ccccc4[C@@H]3C[C@@H]21	x	14.5	-4.2	x	x
O=C(N/N=C/c1ccc(F)cc1)c1cc(-c2ccc3c(c2)OCO3)n[nH]1	7.1	9.5	18.8	13.3	x
OCc1ccc(-c2cncc3nccn23)cc1	x	12.4	-8.9	-3.7	x
COC(=O)c1cc2c(c3c4cc(C)ccc4n(S(=O)(=O)c4ccccc4)c13)C(=O)N(Cc1ccc(C(F)(F)F)cc1)C2	x	2.4	6.5	x	x
Cc1[nH]nc2c1C(c1ccc(O)cc1)C1=C(CC(C)(C)CC1=O)N2 (stereo not drawn)	45.5*	3.6	0.6	4.9	i
Cc1cc(=O)oc2c(C)c(OCC(=O)N3CC[C@@]4(O)CCCC[C@H]4C3)ccc12	44.2*	-5.8	9.6	2.3	i
COc1ccc(Nc2nnc(-c3ccccc3)c3ccccc23)cc1C(=O)N1CCCCC1	x	-2.5	1.8	6.7	x
Nc1ccc2cc3ccccc3cc2c1	15.4	3.1	7.8	-11.6	x
Cn1c(=O)c2c(nc(NCc3cccnc3)n2Cc2cccc(C(F)(F)F)c2)n(C)c1=O	-0.5	-7.4	-9.7	73.4*	x
CC(=O)Nc1ccc(S(=O)(=O)N2CCN(c3cc(C(F)(F)F)ccn3)CC2)cc1	85.1*	0.2	4.9	-5.0	i
COCCSc1nc(N)c2c3c(sc2n1)CN(C)CC3	42.9*	8.9	-4.3	-1.9	i
O=C(N/N=C/c1ccc2c(c1)OCO2)c1ccc2c(c1)OCCO2	-7.8	-2.6	13.8	-11.6	x
CCCCNC(=O)CCCCCn1c(=O)[nH]c2cc(C(=O)OC)ccc2c1=O	36.3	4.4	-11.3	0.7	x
Cc1cc(N(C)/N=C/c2ccccc2O)nc(-c2ccccc2O)n1	22.8	-5.4	0.8	50.2*	x
CCCCNC(=O)[C@@H]1CSC2c3ccc(OC)c(OC)c3C(=O)N21 (stereo partly drawn)	41.6*	-9.2	11.3	1.7	i
COc1ccc(-c2cn3cccnc3n2)cc1NS(=O)(=O)c1ccccc1	49.5*	6.1	-1.7	7.3	i
COc1cccc(C(=O)N2CCC[C@@H]2C(=O)N2CCC[C@@H]2C(=O)NCc2ccccc2)c1	x	-7.2	-4.7	x	x
N/C(=N\NS(=O)(=O)c1ccccc1)c1ccccn1	6.8	2.3	-8.7	51.2*	x
Cc1ccc(-c2cc(-c3ccco3)c(C#N)c(=O)[nH]2)cc1	96.3*	3.1	-2.0	1.3	i
O=C(CCn1cnc2ccccc21)N/N=C/c1ccccc1O	40.8*	5.9	11.5	36.2	i
SMILES	Neddylation inh	ARFGAP1 inhibitor	ASAP1 inh	H9c2 protect	Neddyl inh conf
Cc1c(Oc2ccc(C(F)(F)F)cc2[N+](=O)[O-])ccc2c3c(c(=O)oc12)CCC3	40.1*	-10.1	-7.2	-4.9	i
O=C(NCCCN1CCCC1=O)c1c(O)nc2ccccn2c1=O	40.5*	0.8	6.2	0.0	i
COc1ccc(-c2cc(C(F)(F)F)nc(SCC(=O)N3CCOCC3)n2)cc1OC	43.1*	-3.0	-1.5	5.4	i
CCCSc1nc(N)c2c3c(sc2n1)CN(C)CC3	28.2	x	x	-2.8	x
O=C(N[C@H](C(=O)N1CCC[C@H]1C(=O)NCc1ccccc1)c1ccccc1)c1ccc(Cl)c(Cl)c1	x	9.9	10.6	x	x
COc1ccc(C2CC(c3ccccc3)Nc3nc(NC(=O)c4ccco4)nn32)cc1 (stereo not drawn)	40.0*	0.8	3.0	7.0	i
CCCc1cc(N2CCN(C(=O)c3ccco3)CC2)n2c(nc3ccccc32)c1C#N	x	-6.6	4.0	55.1*	x
COC(=O)/C(=C\c1ccc2c(c1)c1ccccc1n2C)NC(=O)c1ccccc1	42.3*	6.4	-8.9	12.4	i
COc1ccc(NC(=O)c2ccc(-c3ccc(C(C)=O)cc3)o2)cn1	38.0*	14.9	10.7	16.6	i
O=C(NCC1CCN(C(=O)C(=O)c2cccs2)CC1)c1ccc2ccccc2c1	x	-4.5	-12.7	x	x
CCOC(=O)c1cccnc1SCC(=O)Nc1ccc(C)cc1	-7.4	-5.2	0.1	-6.9	x
Cc1cc(C)n2nc(C(=O)N3CCCC(N4CCN(c5ccccc5C)CC4)C3)cc2n1 (stereo not drawn)	47.4*	4.7	-4.4	-1.9	i
S=c1[nH]c2nc(Cl)c(Cl)nc2[nH]1	41.0*	-18.4	-7.3	2.0	+
COc1ccc(-c2cc(C(=O)NC3CCCC3)c3ccccc3n2)cc1OC	39.7*	2.2	5.3	13.8	i
Cc1cc(N2CCN(C(=O)OC(C)(C)C)C[C@@H]2C)ccc1N1C[C@@H](C)O[C@@H](C)C1	x	-1.9	-1.5	x	x
CCCCNC(=O)COC(=O)c1c2c(nc3ccccc13)/C(=C/c1cccs1)CC2	x	7.4	-3.8	12.1	x
Cc1nnc(C)n1/N=C/c1cc(Br)ccc1O	36.3	-3.7	-0.1	65.8*	x
COc1ccc(NC(=O)C2(C)CCCN(C(C)C)C2)cc1OC (stereo not drawn)	1.2	-4.1	-4.4	-0.7	x
CC(C)c1ccc(S(=O)(=O)c2n[nH]n3c2nc(=O)c2ccccc23)cc1	50.2*	6.8	-4.3	-4.1	i
c1cn2c(Nc3ccc4c(c3)OCCO4)c(-c3ccc(N4CCOCC4)cc3)nc2cn1	38.0*	-0.6	-14.1	-2.1	i
COC(=O)[C@]12C[C@H](CC(=O)NCC3CCCCC3)C(=O)N(CCc3ccc(OC)c(OC)c3)C1=C[C@H](C(C)(C)C)O[C@@H]2C	x	10.9	7.1	x	x
COc1ccc(NC(=O)N(C)C[C@@H]2OCc3cn(nn3)CCCC(=O)N([C@@H](C)CO)C[C@H]2C)cc1	2.0	x	x	-4.8	x
CC(=O)c1ccc2c3c(cccc13)CC2	38.1*	-4.5	7.1	0.2	i
